# Measured values pooled from the literature.
# Lines come from different studies, so protocols differ.
# Target: Activin receptor type-2A (ACVR2A, Homo sapiens, UniProt P27037)
SMILES,observed,technique,concentration,remaining binding [%]
N[C@H]1CCN(c2nccc(-c3cnn4ncccc34)n2)C1,binding,,1 µM,100
O=C(NCCCN1CCOCC1)c1ccc(Nc2ncc(Cl)c(-c3ccc(Cl)s3)n2)cc1,binding,competition with immobilised ligand,1 µM,90
O=c1nc(-c2ccccn2)sc2ccccc12,cell-free assay,competition with immobilised ligand,1 µM,91
C[C@@H](c1ccc(-n2cnc3c(N)ncnc32)cc1)N1CCc2nn(C)c(Cc3ccccc3)c2C1=O,binding,competition with immobilised ligand,0.1 µM,92
CN([C@@H]1CCc2c(CC(=O)O)c3ccccc3n2C1)S(=O)(=O)c1ccc(F)cc1,cell-free assay,competition with immobilised ligand,1 µM,100
CN(C)c1nccc(-c2cnn3ncccc23)n1,binding,,1 µM,90
C[C@H](c1ccnc(Nc2nc3ccc(-c4cc(N(C)C)ncn4)cc3[nH]2)c1)N1CCN(C(=O)CC(F)(F)F)CC1,cell-free assay,competition with immobilised ligand,0.1 µM,100
COc1ccnn2ncc(-c3ccnc(N(C)C)n3)c12,binding,,1 µM,100
O=C(NCc1ncc(C(F)(F)F)cc1Cl)c1ccc2c(c1)C1(CCS(=O)(=O)CC1)[C@@H](C1CC1)N2S(=O)(=O)c1ccc(F)cc1,cell-free assay,competition with immobilised ligand,1 µM,100
c1cnn2ncc(-c3ccnc(N4CCC45COC5)n3)c2c1,binding,,1 µM,99
CNC(=O)[C@@H]1CC[C@@H](n2c(-c3ccc4cnccc4c3)nc3ccc(C(=O)NCc4cccc(C(N)=O)c4)cc32)C1,binding,competition with immobilised ligand,1 µM,100
Cc1cnc(Nc2ccc(C(=O)N3CCC(N4CCCC4)CC3)cc2)nc1-c1cc2ccccc2s1,binding,competition with immobilised ligand,1 µM,69
O=C(NCC1CCOCC1)c1n[nH]cc1NC(=O)c1c(F)cccc1F,binding,competition with immobilised ligand,1 µM,85
FC(F)(F)Oc1cccc(-c2cnc3ccc(-c4ccncc4)nn23)c1,cell-free assay,competition with immobilised ligand,5 µM,77
O=C(c1ccc(Nc2ncc(Cl)c(-c3ccc(Cl)s3)n2)cc1)N1CCC(N2CCCC2)CC1,binding,competition with immobilised ligand,1 µM,71
CN(C)c1ncc(F)c(-c2cnn3ncccc23)n1,binding,,1 µM,95
O=C1CCc2cc(Nc3cc(OC4CCOCC4)c([N+](=O)[O-])cc3Cl)ccc2N1,cell-free assay,competition with immobilised ligand,1 µM,81
C[C@@H]1CCN(c2nccc(-c3cnn4ncccc34)n2)C1,binding,,1 µM,100
O=C1NC(c2ccccn2)Sc2ccccc21 (stereo not shown),cell-free assay,competition with immobilised ligand,1 µM,100
C=CC(=O)N1CCC(C(=O)NCC(=O)N2CCN(c3nc(-c4cnc(N)nc4C(F)F)nc(N4CCOCC4)n3)CC2)CC1,binding,competition with immobilised ligand,1 µM,86
CCOC(=O)c1cc2cc(-c3cc(C(=O)NCc4ccc(C(=O)O)cc4)nn3C)ccc2[nH]1,cell-free assay,competition with immobilised ligand,0.1 µM,59
F[C@@H]1CCN(c2nccc(-c3cnn4ncccc34)n2)C1,binding,,1 µM,100
